Values after ≈ are worked out from the molar mass of the structure shown.
How the values were obtained:
Type in all cases: functional
Staphylococcus aureus = assay: Antibacterial activity against methicillin-susceptible Staphylococcus aureus ATCC 29213 incubated for 16 to 20 hrs by microdilution method
Enterococcus faecium = assay: Antibacterial activity against Enterococcus faecium NCTC 7171 incubated for 16 to 20 hrs by microdilution method
In short: (§1)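 CLSI broth microdilution. 2-fold serial dilutions were made in cation-adjusted Mueller–Hinton broth, with 5% lysed horse blood added for Streptococcus strains, in triplicate. Inoculum 5×10^5 CFU/mL. Plates incubated 36 °C for 16–20 h. MIC taken as the lowest concentration visibly inhibiting growth.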

Klebsiella pneumoniae = assay: Antibacterial activity against Klebsiella pneumoniae ATCC 700603 incubated for 16 to 20 hrs by microdilution method; in short: as §1
Acinetobacter baumannii = assay: Antibacterial activity against Acinetobacter baumannii ATCC 17961 incubated for 16 to 20 hrs by microdilution method; in short: as §1
Pseudomonas aeruginosa = assay: Antibacterial activity against Pseudomonas aeruginosa […] incubated for 16 to 20 hrs by microdilution method; in short: as §1
Escherichia coli = assay: Antibacterial activity against Escherichia coli ATCC 25922 incubated for 16 to 20 hrs by microdilution method; in short: as §1
Klebsiella aerogenes = assay: Antibacterial activity against Enterobacter aerogenes ATCC 35029 incubated for 16 to 20 hrs by microdilution method; in short: as §1

| SMILES | MIC (Staphylococcus aureus) [µg/mL] | MIC (Enterococcus faecium) [µg/mL] | MIC (Klebsiella pneumoniae) [µg/mL] | MIC (Acinetobacter baumannii) [µg/mL] | MIC (Pseudomonas aeruginosa) [µg/mL] | MIC (Escherichia coli) [µg/mL] | MIC (Klebsiella aerogenes) [µg/mL] |
| --- | --- | --- | --- | --- | --- | --- | --- |
| Nc1ccc(/C=C/c2nc3ccccc3c(=O)n2-c2cccc(O)c2)cc1 | 16 (≈ 45 µM) | ≥ 8 | ≥ 16 | ≥ 16 | ≥ 16 | ≥ 16 | ≥ 16 |
| NC(=O)c1cccc(-n2c(/C=C/c3ccc(Cl)cc3)nc3ccncc3c2=O)c1 |  | ≥ 8 | ≥ 16 | ≥ 16 | ≥ 16 | ≥ 16 | ≥ 16 |
| O=c1c2ccccc2nc(/C=C/c2ccncc2)n1-c1cccc(O)c1 | 2 (≈ 5.86 µM) | ≥ 8 | ≥ 16 | ≥ 16 | ≥ 16 | ≥ 16 | ≥ 16 |
| O=c1c2ccccc2nc(/C=C/c2ccc([N+](=O)[O-])cc2)n1-c1ccc(O)cc1 |  | ≥ 8 | ≥ 16 | ≥ 16 | ≥ 16 | ≥ 16 | ≥ 16 |
| CCc1ccc(/C=C/c2nc3ccccc3c(=O)n2-c2cccc(O)c2)cc1 | 0.5 (≈ 1.36 µM) | ≥ 8 | ≥ 16 | ≥ 16 | ≥ 16 | ≥ 16 | ≥ 16 |
| O=c1c2ccccc2nc(Cc2ccccc2)n1-c1cccc(O)c1 | 32 (≈ 97.5 µM) | ≥ 8 | ≥ 16 | ≥ 16 | ≥ 16 | ≥ 16 | ≥ 16 |
| COC(=O)Cc1ccc(/C=C/c2nc3ccccc3c(=O)n2-c2cccc(C(=O)O)c2)cc1 |  | ≥ 8 | ≥ 16 | ≥ 16 | ≥ 16 | ≥ 16 | ≥ 16 |
| O=C(O)c1cccc(-n2c(/C=C/c3ccc(C#CCO)cc3)nc3ccccc3c2=O)c1 |  | ≥ 8 | ≥ 16 | ≥ 16 | ≥ 16 | ≥ 16 | ≥ 16 |
| N#Cc1ccc(/C=C/c2nc3ccccc3c(=O)n2-c2cccc(C(=O)NCCC(=O)O)c2)cc1 |  | ≥ 8 | ≥ 16 | ≥ 16 | ≥ 16 | ≥ 16 | ≥ 16 |
| COc1ncccc1CNc1cccc(-n2c(/C=C/c3ccc(C#N)cc3)nc3ccccc3c2=O)c1 |  | ≥ 8 | ≥ 16 | ≥ 16 | ≥ 16 | ≥ 16 | ≥ 16 |
| O=c1c2ccccc2nc(/C=C/c2ccco2)n1-c1cccc(O)c1 | 128 (≈ 387 µM) | ≥ 8 | ≥ 16 | ≥ 16 | ≥ 16 | ≥ 16 | ≥ 16 |
| N#Cc1ccc(/C=C/c2nc3cc([N+](=O)[O-])ccc3c(=O)n2-c2cccc(C(=O)O)c2)cc1 | 64 (≈ 146 µM) | ≥ 8 | ≥ 16 | ≥ 16 | ≥ 16 | ≥ 16 | ≥ 16 |
| COC(=O)CCNC(=O)c1cccc(-n2c(/C=C/c3ccc(C#N)cc3)nc3ccccc3c2=O)c1 |  | ≥ 8 | ≥ 16 | ≥ 16 | ≥ 16 | ≥ 16 | ≥ 16 |
| C#Cc1ccc(/C=C/c2nc3ccccc3c(=O)n2-c2cccc(O)c2)cc1 | 0.003 (≈ 0.00823 µM) | ≥ 8 | ≥ 16 | ≥ 16 | ≥ 16 | ≥ 16 | ≥ 16 |
| N#Cc1ccc(/C=C/c2nc3ccccc3c(=O)n2-c2cccc(F)c2)cc1 |  | ≥ 8 | ≥ 16 | ≥ 16 | ≥ 16 | ≥ 16 | ≥ 16 |
| O=c1c2ccccc2nc(CCc2ccccc2)n1-c1cccc(O)c1 | 0.06 (≈ 0.175 µM) | ≥ 8 | ≥ 16 | ≥ 16 | ≥ 16 | ≥ 16 | ≥ 16 |
| O=C(O)c1cccc(-n2c(/C=C/c3ccc(F)c(Cl)c3)nc3ccccc3c2=O)c1 |  | ≥ 8 | ≥ 16 | ≥ 16 | ≥ 16 | ≥ 16 | ≥ 16 |

From ChEMBL document CHEMBL3817745, “Structure-Activity Relationship for the 4(3H)-Quinazolinone Antibacterials” (J Med Chem, 2016)
